We go through 4 compounds from ChEMBL document CHEMBL1828628, “Discovery of a tetrahydroisoquinoline-based hydroxamic acid derivative (ZYJ-34c) as histone deacetylase inhibitor with potent oral antitumor activities” (J Med Chem, 2011).

Calls of active or inactive are those of the source. The calls are words filed in the database; no cut-off is given here.

In series [1] the test system is Mus musculus. As to the kind of experiment: Toxicity in mouse H22 cells xenografted Kunming mouse assessed as change in body weight at 90 mg/kg, po qd for 19 days. The format is organism-based. More on the design: dose 90 mg/kg, route oral. As to conditions: in vivo, 456 h.
For series [2], the system named is MDA-MB-231. In words: Antitumor activity against human MDA-MB-231 cells xenografted in BALB/c nu mouse assessed as tumor growth inhibition at 90 mg/kg, ip qd for 19 days relative to control. The series is classed as functional. As to conditions: route intraperitoneal; for inhibition in vivo at 90 mg/kg: Mus musculus, MDA-MB-231, ip, 456 h, read-out: TGI. In general terms: A xenograft is tissue or cells of one species grown in another, often human tumour cells in immunodeficient mice.

For a further series, the system named is H22. As to the kind of experiment: Antitumor activity against mouse H22 cells xenografted in Kunming mouse assessed as reduction of pulmonary metastatic nodes in lungs at 90 mg/kg, po qd for 14 days. The format is functional, organism-based. More on the design: dose 90 mg/kg.
Series [3] relates to Mus musculus. As to the kind of experiment: Toxicity in mouse H22 cells xenografted Kunming mouse assessed as signs of organ toxicity at 90 mg/kg, po qd for 19 days. The format is organism-based. More on the design: dose 90 mg/kg, route oral. The note with it: in vivo, 456 h.
Series [4] addresses 72 kDa type IV collagenase (Homo sapiens) (UniProt P08253). In words: Inhibition of MMP2.
Series [5] deals with Aminopeptidase N (Homo sapiens) (UniProt P15144). In words: Inhibition of aminopeptidase N.
Aminopeptidase N (Homo sapiens), sequence (P15144 whole entry): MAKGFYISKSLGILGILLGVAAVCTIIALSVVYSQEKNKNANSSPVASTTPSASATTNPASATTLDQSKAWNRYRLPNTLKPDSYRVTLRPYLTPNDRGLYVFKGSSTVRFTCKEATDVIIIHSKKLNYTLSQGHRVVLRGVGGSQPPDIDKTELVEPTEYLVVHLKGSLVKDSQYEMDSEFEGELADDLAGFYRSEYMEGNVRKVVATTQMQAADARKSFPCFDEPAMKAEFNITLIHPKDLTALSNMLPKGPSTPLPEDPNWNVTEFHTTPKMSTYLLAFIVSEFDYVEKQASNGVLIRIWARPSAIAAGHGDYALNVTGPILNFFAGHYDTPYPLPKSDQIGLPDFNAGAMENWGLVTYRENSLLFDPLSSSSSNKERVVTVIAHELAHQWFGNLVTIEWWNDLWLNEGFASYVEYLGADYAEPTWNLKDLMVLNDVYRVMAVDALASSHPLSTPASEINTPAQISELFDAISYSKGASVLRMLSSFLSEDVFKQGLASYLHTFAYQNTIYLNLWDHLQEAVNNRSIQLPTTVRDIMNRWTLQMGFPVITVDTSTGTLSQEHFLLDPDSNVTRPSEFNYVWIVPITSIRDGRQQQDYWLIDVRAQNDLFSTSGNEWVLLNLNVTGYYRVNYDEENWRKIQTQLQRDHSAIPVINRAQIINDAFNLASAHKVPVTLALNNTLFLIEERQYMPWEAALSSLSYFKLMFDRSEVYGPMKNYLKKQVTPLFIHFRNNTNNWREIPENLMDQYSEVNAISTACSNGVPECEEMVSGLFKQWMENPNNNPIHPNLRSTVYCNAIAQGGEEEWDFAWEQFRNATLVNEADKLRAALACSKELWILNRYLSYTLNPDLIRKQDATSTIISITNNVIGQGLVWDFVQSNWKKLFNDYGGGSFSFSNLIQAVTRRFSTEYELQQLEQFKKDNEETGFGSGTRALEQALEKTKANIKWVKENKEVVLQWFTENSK
The test system of series [6] is Mus musculus. In words: Toxicity in human MDA-MB-231 cells xenografted BALB/c nu mouse assessed as change in body weight at 90 mg/kg, ip qd for 19 days. The series is classed as organism-based. Also on record: dose 90 mg/kg, route intraperitoneal. The note with it: in vivo, 456 h. The procedure, abridged: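 Female BALB/c-nu mice, 5–6 weeks old, bearing subcutaneous right-flank xenografts. Mice were randomized 6 per group at about 100 mm3 tumor size. Dosing was oral or intraperitoneal for 19 days; controls received an equal volume of PBS containing DMSO. Body weight was monitored regularly during treatment, and tumors were measured by caliper every three days.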

Series [7] relates to MDA-MB-231. As to the kind of experiment: Cell cycle arrest in human MDA-MB-231 cells assessed as accumulation at G2 phase at 5 uM after 48 hrs using propidium iodide staining by flow cytometric analysis. The format is functional, cell-based. A digest of the protocol:
(§1)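 MDA-MB-231 cells were seeded at 4 × 10^5 per well and incubated overnight, then treated for 48 h. Cells were fixed overnight in 70% ethanol phosphate buffer and washed twice with PBS. They were treated with DNase-free RNase A (1 mg/mL) for 30 min, then stained with propidium iodide for 30 min in the dark at room temperature. DNA content was read by FACScan flow cytometry.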
(Flow cytometry measures light scatter and fluorescence of single cells or particles in a stream.)

For series [8], the system named is MDA-MB-231. As to the kind of experiment: Cell cycle arrest in human MDA-MB-231 cells assessed as accumulation at G1 phase at 1 uM after 48 hrs using propidium iodide staining by flow cytometric analysis. The series is classed as functional, cell-based. A digest of the protocol:
as §1

72 kDa type IV collagenase (Homo sapiens), sequence (P08253 110-660 limits assumed): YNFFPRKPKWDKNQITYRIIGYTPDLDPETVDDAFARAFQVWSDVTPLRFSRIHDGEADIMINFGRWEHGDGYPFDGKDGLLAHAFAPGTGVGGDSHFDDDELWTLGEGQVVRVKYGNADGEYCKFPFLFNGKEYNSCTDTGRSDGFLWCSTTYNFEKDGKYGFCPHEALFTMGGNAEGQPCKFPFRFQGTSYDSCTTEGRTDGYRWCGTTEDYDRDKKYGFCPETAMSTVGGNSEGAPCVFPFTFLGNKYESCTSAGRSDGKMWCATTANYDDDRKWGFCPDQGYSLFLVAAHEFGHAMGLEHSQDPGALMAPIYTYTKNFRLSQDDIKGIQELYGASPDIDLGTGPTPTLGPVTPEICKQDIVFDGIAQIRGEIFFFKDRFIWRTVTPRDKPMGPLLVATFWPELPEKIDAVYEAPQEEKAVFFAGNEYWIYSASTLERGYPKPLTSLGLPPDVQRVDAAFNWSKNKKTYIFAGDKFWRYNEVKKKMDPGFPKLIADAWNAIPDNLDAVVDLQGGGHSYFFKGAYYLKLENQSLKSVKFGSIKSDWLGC

Take `CC[C@H](C)[C@@H](CN1Cc2cc(OCC(=O)NO)ccc2C[C@H]1C(=O)Nc1ccc(OC)cc1)NC(=O)OC(C)(C)C`: the Activity result with Mus musculus [1], with Mus musculus [3] and with Mus musculus [6] was “Non-toxic” in each case. For the same compound, the inhibition in vivo at 90 mg/kg with MDA-MB-231 [2] turned out to be 55%. Moreover, the T/C (commonly the ratio of treated to control) in the series on MDA-MB-231 [2] came to 47%. Moreover, the result with H22 was Active. The inhibition result in [4] is “inactive”. The inhibition entry in series [5] is “Active”.
In the case of `CC[C@H](C)[C@@H](CN1Cc2cc(OCC(=O)NO)ccc2C[C@H]1C(=O)Nc1ccc(OC)cc1)NC(=O)CC(C)(C)C`, the Activity entry with Mus musculus [1], with Mus musculus [3] and in the series on Mus musculus [6] was “Non-toxic” throughout. Also, in the series with MDA-MB-231 [2], the inhibition in vivo at 90 mg/kg is -9%. Moreover, in the series with MDA-MB-231 [2], the T/C is recorded as 87%. In addition, in the series with H22, the result was Active. Besides, in series [4], the inhibition entry was “inactive”. Further, in series [5], the inhibition result was “Active”.
Regarding `O=C(CCCCCCC(=O)Nc1ccccc1)NO`, the outcome in the series with H22 was inactive. For the same compound, the result with MDA-MB-231 [7] and in the series with MDA-MB-231 [8] was Active. For the same compound, in [4], the inhibition result is “inactive”.
Turning to `CC[C@H](C)[C@H](NC(=O)OC(C)(C)C)C(=O)N1Cc2cc(OCC(=O)NO)ccc2C[C@H]1C(=O)Nc1ccc(OC)cc1`, the Activity result with Mus musculus [1], in the series on Mus musculus [3] and in the series with Mus musculus [6] was “Non-toxic” in each case. For the same compound, the inhibition in vivo at 90 mg/kg in the series with MDA-MB-231 [2] is 40%. Further, the T/C with MDA-MB-231 [2] is given as 63%. In the series on H22, the result was Active. Besides, the inhibition entry in [4] was “inactive”. In addition, the inhibition result in series [5] was “Active”.
